Results: ChEMBL document CHEMBL1287787, “Design and synthesis of disubstituted thiophene and thiazole based inhibitors of JNK” (Bioorg Med Chem Lett, 2010)

Key:
[1] = Metabolic stability in human liver microsomes assessed as compound remaining after 30 mins; format: ADME, Microsome; conditions: read-out: Stability
Method in brief: (§1)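 Test compound incubated with mouse or human liver microsomes for 30 min. Read-out is the percent of parent compound remaining at the end of the incubation.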

[2] = target: T1, Mitogen-activated protein kinase 10 (Homo sapiens, UniProt P53779); experiment: Inhibition of recombinant JNK3 after 60 mins by TR-FRET assay
[3] = target: Mitogen-activated protein kinase 9 (Homo sapiens, UniProt P45984); experiment: Inhibition of recombinant JNK2 after 60 mins by TR-FRET assay
[4] = Metabolic stability in mouse liver microsomes assessed as compound remaining after 30 mins; format: ADME, Microsome; conditions: read-out: Stability; method in brief: as §1
[5] = target: Mitogen-activated protein kinase 8 (Homo sapiens, UniProt P45983); experiment: Inhibition of recombinant JNK1 after 60 mins by TR-FRET assay
[6] = target: Mitogen-activated protein kinase 14 (Homo sapiens, UniProt Q16539); experiment: Inhibition of recombinant p38alpha after 60 mins by TR-FRET assay
[7] = target: T2, Mitogen-activated protein kinase 1 (Homo sapiens, UniProt P28482); experiment: Inhibition of recombinant Erk2 after 60 mins by TR-FRET assay
MDR1 = experiment: Permeability from apical to basolateral side of MDCK cells expressing MDR1 after 120 mins; format: ADME, cell-based, Canis lupus familiaris; conditions: dog, read-out: permeability
[8] = target: Receptor-interacting serine/threonine-protein kinase 2 (Homo sapiens) (UniProt O43353); experiment: Inhibition of RIPK2 at 10 uM
[9] = target: Serine/threonine-protein kinase PLK3 (Homo sapiens) (UniProt Q9H4B4); experiment: Inhibition of PLK3 at 10 uM
[10] = tested on: RAF proto-oncogene serine/threonine-protein kinase (Homo sapiens), P04049 [Y340D,Y341D]; experiment: Inhibition of RAF1 Y340D/Y341D mutant at 10 uM
[11] = target: cAMP-dependent protein kinase catalytic subunit alpha (Homo sapiens) (UniProt P17612); experiment: Inhibition of PRKACA at 10 uM
[12] = target: Receptor-type tyrosine-protein kinase FLT3 (Homo sapiens) (UniProt P36888); experiment: Inhibition of FLT3 at 10 uM
[13] = target: Cyclin-dependent kinase 1/cyclin B (Homo sapiens) (UniProt P06493+P14635+Q8WWL7+O95067); experiment: Inhibition of CDK1/cyclin B at 10 uM; format: protein-complex assay
[14] = target: Cyclin-dependent kinase 5/CDK5 activator 1 (Homo sapiens) (UniProt Q00535+Q15078); experiment: Inhibition of CDK5/p25 at 10 uM; format: protein-complex assay
[15] = target: Rho-associated protein kinase 2 (Homo sapiens) (UniProt O75116); experiment: Inhibition of ROCK2 at 10 uM
[16] = target: Cyclin-dependent kinase 2/cyclin A (Homo sapiens) (UniProt P24941+P20248+P78396); experiment: Inhibition of CDK2/cyclin A at 10 uM; format: protein-complex assay
[17] = target: PI3-kinase p110-alpha/p85-alpha (Homo sapiens) (UniProt P27986+P42336); experiment: Inhibition of PIK3CA/PIK3R1 at 10 uM; format: protein-complex assay
[18] = target: Proto-oncogene tyrosine-protein kinase receptor Ret (Homo sapiens) (UniProt P07949); experiment: Inhibition of RET at 10 uM
[19] = target: Platelet-derived growth factor receptor alpha (Homo sapiens) (UniProt P16234); experiment: Inhibition of PDGFRA at 10 uM
[20] = target: Serine/threonine-protein kinase PAK 4 (Homo sapiens) (UniProt O96013); experiment: Inhibition of PAK4 at 10 uM
[21] = target: Macrophage colony-stimulating factor 1 receptor (Homo sapiens) (UniProt P07333); experiment: Inhibition of CSF1R at 10 uM
[22] = target: T1, Mitogen-activated protein kinase 10; conditions: 10 uM
[23] = target: Calcium/calmodulin-dependent protein kinase type II subunit alpha (Homo sapiens) (UniProt Q9UQM7); experiment: Inhibition of CAMK2A at 10 uM
[24] = target: Dual specificity protein kinase TTK (Homo sapiens) (UniProt P33981); experiment: Inhibition of TTK at 10 uM
[25] = target: Serine/threonine-protein kinase PLK2 (Homo sapiens) (UniProt Q9NYY3); experiment: Inhibition of PLK2 at 10 uM
[26] = target: Dual specificity tyrosine-phosphorylation-regulated kinase 1B (Homo sapiens) (UniProt Q9Y463); experiment: Inhibition of DYRK1B at 10 uM
[27] = target: Serine/threonine-protein kinase Chk1 (Homo sapiens) (UniProt O14757); experiment: Inhibition of CHEK1 at 10 uM
[28] = target: Protein-tyrosine kinase 2-beta (Homo sapiens) (UniProt Q14289); experiment: Inhibition of PTK2B at 10 uM
[29] = target: Tyrosine-protein kinase SYK (Homo sapiens) (UniProt P43405); experiment: Inhibition of SYK at 10 uM
[30] = target: Serine/threonine-protein kinase PLK1 (Homo sapiens) (UniProt P53350); experiment: Inhibition of PLK1 at 10 uM
[31] = target: Protein kinase C beta type (Homo sapiens) (UniProt P05771); experiment: Inhibition of PRKCB1 at 10 uM
[32] = target: Tyrosine-protein kinase Lck (Homo sapiens) (UniProt P06239); experiment: Inhibition of LCK at 10 uM
[33] = target: Serine/threonine-protein kinase 16 (Homo sapiens) (UniProt O75716); experiment: Inhibition of STK16 at 10 uM
MDCK = experiment: Efflux ratio of permeability from […] side in MDCK cells expressing p-gp after 120 mins; format: ADME, cell-based, Canis lupus familiaris; conditions: dog, 2 h
[34] = target: RAC-alpha serine/threonine-protein kinase (Homo sapiens) (UniProt P31749); experiment: Inhibition of AKT1 at 10 uM
[35] = target: Glycogen synthase kinase-3 beta (Homo sapiens) (UniProt P49841); experiment: Inhibition of GSK3-beta at 10 uM
[36] = target: Serine/threonine-protein kinase 3 (Homo sapiens) (UniProt Q13188); experiment: Inhibition of STK3 at 10 uM
[37] = target: Dual specificity protein kinase CLK1 (Homo sapiens) (UniProt P49759); experiment: Inhibition of CLK1 at 10 uM
[38] = target: Tyrosine-protein kinase ABL1 (Homo sapiens) (UniProt P00519); experiment: Inhibition of ABL1 at 10 uM
[39] = target: Serine/threonine-protein kinase MARK2 (Homo sapiens) (UniProt Q7KZI7); experiment: Inhibition of MARK2 at 10 uM
[40] = target: Receptor tyrosine-protein kinase erbB-4 (Homo sapiens) (UniProt Q15303); experiment: Inhibition of ERBB4 at 10 uM
[41] = target: Tyrosine-protein kinase JAK1 (Homo sapiens) (UniProt P23458); experiment: Inhibition of JAK1 at 10 uM
[42] = target: Aurora kinase A (Homo sapiens) (UniProt O14965); experiment: Inhibition of AURKA at 10 uM
[43] = target: Insulin receptor (Homo sapiens) (UniProt P06213); experiment: Inhibition of INSR at 10 uM
[44] = target: T2, Mitogen-activated protein kinase 1; experiment: Inhibition of MAPK1 at 10 uM
[45] = Solubility of compound in Hank's buffered salt solution; format: physicochemical

Mitogen-activated protein kinase 8, sequence (P45983 whole entry): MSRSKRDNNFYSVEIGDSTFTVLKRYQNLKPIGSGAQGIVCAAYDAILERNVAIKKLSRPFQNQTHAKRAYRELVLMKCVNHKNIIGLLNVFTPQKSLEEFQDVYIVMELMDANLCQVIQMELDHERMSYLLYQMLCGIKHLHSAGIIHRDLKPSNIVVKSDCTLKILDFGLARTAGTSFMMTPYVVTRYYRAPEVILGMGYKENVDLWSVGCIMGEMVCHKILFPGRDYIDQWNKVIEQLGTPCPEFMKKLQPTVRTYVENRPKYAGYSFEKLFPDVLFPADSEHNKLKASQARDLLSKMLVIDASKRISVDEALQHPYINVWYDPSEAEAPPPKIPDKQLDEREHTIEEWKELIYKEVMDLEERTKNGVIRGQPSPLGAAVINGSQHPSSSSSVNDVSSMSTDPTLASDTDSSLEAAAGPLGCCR
T1 sequence (P53779 whole entry): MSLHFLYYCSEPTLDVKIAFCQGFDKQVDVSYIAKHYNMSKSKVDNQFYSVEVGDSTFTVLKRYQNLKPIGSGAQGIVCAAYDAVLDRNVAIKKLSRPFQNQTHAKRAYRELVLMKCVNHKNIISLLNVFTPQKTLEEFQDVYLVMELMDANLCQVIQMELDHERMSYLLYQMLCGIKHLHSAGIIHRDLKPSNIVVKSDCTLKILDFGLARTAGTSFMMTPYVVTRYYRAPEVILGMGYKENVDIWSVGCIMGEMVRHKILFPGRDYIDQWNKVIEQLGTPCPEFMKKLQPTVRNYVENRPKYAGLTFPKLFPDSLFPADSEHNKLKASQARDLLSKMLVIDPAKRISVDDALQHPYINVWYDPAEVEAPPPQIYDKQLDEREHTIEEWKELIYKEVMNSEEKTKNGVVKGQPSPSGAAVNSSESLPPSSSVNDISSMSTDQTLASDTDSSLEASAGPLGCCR
Mitogen-activated protein kinase 9, sequence (P45984 whole entry): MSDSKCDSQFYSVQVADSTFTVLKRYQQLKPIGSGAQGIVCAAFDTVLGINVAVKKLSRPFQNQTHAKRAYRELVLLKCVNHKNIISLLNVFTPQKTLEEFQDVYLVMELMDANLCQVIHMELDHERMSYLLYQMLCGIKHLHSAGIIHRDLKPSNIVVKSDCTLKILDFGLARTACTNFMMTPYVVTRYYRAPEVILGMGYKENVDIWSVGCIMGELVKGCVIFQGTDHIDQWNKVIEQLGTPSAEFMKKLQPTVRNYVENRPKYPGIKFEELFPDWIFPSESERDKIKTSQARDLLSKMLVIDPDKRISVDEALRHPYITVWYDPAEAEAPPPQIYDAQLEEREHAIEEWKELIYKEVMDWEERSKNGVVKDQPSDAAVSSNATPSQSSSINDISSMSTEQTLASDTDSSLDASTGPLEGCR
T2 sequence (P28482 whole entry): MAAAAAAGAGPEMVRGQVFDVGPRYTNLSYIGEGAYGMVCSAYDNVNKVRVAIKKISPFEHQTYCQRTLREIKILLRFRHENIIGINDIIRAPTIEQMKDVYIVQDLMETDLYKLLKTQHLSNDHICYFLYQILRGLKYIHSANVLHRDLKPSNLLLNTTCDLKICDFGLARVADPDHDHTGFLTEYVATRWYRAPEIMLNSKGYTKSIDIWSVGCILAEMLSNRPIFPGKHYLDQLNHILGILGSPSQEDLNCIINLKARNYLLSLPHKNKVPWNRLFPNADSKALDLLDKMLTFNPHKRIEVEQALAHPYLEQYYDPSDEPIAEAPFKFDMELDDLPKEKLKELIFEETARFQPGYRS
Mitogen-activated protein kinase 14, sequence (Q16539 whole entry): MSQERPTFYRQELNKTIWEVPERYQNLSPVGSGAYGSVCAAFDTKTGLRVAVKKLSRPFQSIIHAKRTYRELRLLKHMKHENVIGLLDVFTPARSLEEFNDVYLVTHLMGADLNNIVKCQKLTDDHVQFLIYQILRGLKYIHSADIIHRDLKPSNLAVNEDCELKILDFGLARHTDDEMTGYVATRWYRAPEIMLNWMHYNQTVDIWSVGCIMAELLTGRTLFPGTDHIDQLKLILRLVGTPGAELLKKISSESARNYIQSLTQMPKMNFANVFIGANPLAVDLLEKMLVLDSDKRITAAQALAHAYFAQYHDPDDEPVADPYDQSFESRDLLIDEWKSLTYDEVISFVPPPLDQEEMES
Serine/threonine-protein kinase PAK 4 (Homo sapiens), sequence (O96013 whole entry, looked up): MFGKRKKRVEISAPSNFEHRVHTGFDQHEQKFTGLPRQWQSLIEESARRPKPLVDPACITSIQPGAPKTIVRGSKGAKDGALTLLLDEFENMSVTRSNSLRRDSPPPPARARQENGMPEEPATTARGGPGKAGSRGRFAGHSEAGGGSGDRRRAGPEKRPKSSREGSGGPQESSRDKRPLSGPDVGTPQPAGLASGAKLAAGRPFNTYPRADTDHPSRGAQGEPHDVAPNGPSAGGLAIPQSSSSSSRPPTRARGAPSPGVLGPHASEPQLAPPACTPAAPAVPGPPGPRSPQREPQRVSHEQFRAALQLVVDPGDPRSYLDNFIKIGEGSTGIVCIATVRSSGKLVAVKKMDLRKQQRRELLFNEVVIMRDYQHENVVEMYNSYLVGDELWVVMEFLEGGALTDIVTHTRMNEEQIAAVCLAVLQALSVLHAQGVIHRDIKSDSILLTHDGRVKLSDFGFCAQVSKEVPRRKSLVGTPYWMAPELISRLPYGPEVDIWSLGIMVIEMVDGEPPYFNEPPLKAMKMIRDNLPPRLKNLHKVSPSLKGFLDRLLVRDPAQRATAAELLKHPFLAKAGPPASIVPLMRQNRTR
Cyclin-dependent kinase 5/CDK5 activator 1 (Homo sapiens), sequence (Q00535 whole entry): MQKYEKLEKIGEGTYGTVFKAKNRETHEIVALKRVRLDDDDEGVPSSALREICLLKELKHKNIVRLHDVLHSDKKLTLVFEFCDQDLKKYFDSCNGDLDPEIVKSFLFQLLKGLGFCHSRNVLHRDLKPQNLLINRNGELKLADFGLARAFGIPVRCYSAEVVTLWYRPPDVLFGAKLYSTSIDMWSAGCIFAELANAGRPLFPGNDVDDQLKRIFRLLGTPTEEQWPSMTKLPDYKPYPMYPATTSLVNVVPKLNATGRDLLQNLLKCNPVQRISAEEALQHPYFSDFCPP
Cyclin-dependent kinase 5/CDK5 activator 1 (Homo sapiens), sequence (Q15078 99-307 partner limits assumed): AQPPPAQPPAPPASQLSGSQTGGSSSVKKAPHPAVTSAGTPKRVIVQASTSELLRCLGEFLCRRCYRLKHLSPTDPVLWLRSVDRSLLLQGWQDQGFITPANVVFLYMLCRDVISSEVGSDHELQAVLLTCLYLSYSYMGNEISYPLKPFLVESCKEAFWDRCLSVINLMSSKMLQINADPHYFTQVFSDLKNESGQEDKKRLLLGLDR
Serine/threonine-protein kinase PLK3 (Homo sapiens), sequence (Q9H4B4 whole entry, looked up): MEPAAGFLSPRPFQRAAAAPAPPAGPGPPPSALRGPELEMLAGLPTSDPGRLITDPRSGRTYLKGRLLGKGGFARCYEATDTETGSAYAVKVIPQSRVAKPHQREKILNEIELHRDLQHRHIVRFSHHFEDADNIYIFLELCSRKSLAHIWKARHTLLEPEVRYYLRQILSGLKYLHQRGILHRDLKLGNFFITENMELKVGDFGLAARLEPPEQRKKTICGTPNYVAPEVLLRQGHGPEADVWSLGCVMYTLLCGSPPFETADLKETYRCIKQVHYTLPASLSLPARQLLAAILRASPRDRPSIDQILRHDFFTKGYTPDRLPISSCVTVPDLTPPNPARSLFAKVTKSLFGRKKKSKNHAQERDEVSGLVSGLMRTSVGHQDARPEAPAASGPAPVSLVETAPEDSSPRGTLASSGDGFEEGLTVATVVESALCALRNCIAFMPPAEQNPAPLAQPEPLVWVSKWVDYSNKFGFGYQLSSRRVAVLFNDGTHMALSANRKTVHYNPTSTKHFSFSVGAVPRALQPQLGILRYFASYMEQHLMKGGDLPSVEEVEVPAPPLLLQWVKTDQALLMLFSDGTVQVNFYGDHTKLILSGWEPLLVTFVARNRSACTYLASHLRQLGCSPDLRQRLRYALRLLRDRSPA
Tyrosine-protein kinase JAK1 (Homo sapiens), sequence (P23458 whole entry): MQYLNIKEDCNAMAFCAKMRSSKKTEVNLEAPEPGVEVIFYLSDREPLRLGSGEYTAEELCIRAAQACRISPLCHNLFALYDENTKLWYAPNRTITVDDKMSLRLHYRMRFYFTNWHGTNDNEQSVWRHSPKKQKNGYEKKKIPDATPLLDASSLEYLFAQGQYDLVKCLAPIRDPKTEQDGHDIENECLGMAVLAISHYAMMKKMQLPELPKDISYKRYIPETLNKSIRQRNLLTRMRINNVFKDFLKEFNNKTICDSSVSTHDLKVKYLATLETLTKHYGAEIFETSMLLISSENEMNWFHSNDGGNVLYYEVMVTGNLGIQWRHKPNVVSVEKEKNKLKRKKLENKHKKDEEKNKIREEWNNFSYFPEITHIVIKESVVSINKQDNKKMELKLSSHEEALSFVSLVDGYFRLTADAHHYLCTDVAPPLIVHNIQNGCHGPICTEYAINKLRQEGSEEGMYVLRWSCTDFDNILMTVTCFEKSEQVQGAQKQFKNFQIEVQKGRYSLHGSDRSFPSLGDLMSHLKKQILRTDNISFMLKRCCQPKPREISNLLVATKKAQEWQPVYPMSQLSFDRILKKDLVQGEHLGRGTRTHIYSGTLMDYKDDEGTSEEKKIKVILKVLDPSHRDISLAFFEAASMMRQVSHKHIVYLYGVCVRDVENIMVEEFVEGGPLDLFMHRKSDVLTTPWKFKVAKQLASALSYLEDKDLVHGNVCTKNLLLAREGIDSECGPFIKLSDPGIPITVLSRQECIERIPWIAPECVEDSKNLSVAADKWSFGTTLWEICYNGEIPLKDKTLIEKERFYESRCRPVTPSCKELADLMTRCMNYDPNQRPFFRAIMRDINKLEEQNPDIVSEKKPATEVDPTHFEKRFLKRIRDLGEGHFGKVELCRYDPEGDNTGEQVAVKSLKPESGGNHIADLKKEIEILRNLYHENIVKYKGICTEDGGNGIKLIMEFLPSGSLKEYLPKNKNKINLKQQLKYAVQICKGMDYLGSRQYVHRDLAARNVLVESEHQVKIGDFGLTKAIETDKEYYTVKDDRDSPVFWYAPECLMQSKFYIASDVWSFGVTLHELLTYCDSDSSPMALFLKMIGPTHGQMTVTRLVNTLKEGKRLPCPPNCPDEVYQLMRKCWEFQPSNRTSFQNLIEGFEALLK

## O=C(Cc1cccc2ccccc12)Nc1ccsc1-n1ccnc1
[1]
  remaining at 0.5 h: 17%
[2]
  IC50: 9 µM
[3]
  IC50: > 50 µM
[4]
  remaining at 0.5 h: 0%
[5]
  IC50: 26.9 µM

## COC(=O)c1n[nH]cc1NC(=O)Cc1cccc2ccccc12
[2]
  IC50: 5.4 µM
[3]
  IC50: 26.7 µM
[6]
  IC50: > 50 µM
[5]
  IC50: 2.1 µM
[7]
  IC50: > 50 µM

## COc1ccc(CC(=O)Nc2ccsc2-c2cn(C)cn2)cc1
[1]
  remaining at 0.5 h: 49%
[2]
  IC50: 31 µM
[3]
  IC50: > 50 µM
[4]
  remaining at 0.5 h: 1%
[6]
  IC50: > 50 µM
[5]
  IC50: 23.9 µM
[7]
  IC50: > 50 µM
MDR1
  Papp A→B at 2 h: 7 ×10⁻⁶ cm/s

## O=C(Cc1cccc2ccccc12)Nc1ccsc1-c1ncn[nH]1
[1]
  remaining at 0.5 h: 11%
[2]
  IC50: 0.92 µM
[3]
  IC50: 3 µM
[4]
  remaining at 0.5 h: 1%
[5]
  IC50: 0.53 µM

## COc1ccc(CC(=O)Nc2ccsc2-c2cnccn2)cc1
[1]
  remaining at 0.5 h: 0%
[2]
  IC50: 1.5 µM
[3]
  IC50: 5.7 µM
[4]
  remaining at 0.5 h: 0%
[6]
  IC50: > 50 µM
[5]
  IC50: 1.1 µM
[7]
  IC50: > 50 µM
MDR1
  Papp A→B at 2 h: 22.2 ×10⁻⁶ cm/s

## O=C(Cc1cccc2cnccc12)Nc1scnc1-c1cscn1
[1]
  remaining at 0.5 h: 79%
[8]
  Inihibition: 16%
[9]
  Inihibition: 17%
[10]
  Inihibition: 5%
[11]
  Inihibition: 14%
[12]
  Inihibition: 37%
[13]
  Inihibition: 4%
[2]
  IC50: 0.077 µM
[14]
  Inihibition: 9%
[15]
  Inihibition: 3%
[3]
  IC50: 0.47 µM
[4]
  remaining at 0.5 h: 50%
[16]
  Inihibition: 9%
[17]
  Inihibition: 31%
[18]
  Inihibition: 21%
[19]
  Inihibition: 7%
[20]
  Inihibition: -4%
[21]
  Inihibition: 33%
[22]
  Inihibition: 69%
[23]
  Inihibition: 9%
[24]
  Inihibition: 85%
[25]
  Inihibition: 24%
[26]
  Inihibition: 21%
[27]
  Inihibition: 8%
[6]
  IC50: > 50 µM
[28]
  Inihibition: 6%
[29]
  Inihibition: 6%
[30]
  Inihibition: 8%
[31]
  Inihibition: 18%
[32]
  Inihibition: 6%
[33]
  Inihibition: 9%
MDCK
  Ratio: 1.9
[34]
  Inihibition: 2%
[35]
  Inihibition: 13%
[36]
  Inihibition: 5%
[37]
  Inihibition: 7%
[38]
  Inihibition: 7%
[39]
  Inihibition: 8%
[40]
  Inihibition: 4%
[41]
  Inihibition: 4%
[42]
  Inihibition: 27%
[5]
  IC50: 0.048 µM
[7]
  IC50: > 50 µM
[43]
  Inihibition: 3%
[44]
  Inihibition: 16%

## O=C(Cc1cccc2ncccc12)Nc1ccsc1-c1nnc[nH]1
[1]
  remaining at 0.5 h: 67%
[2]
  IC50: 0.56 µM
[3]
  IC50: 0.71 µM
[4]
  remaining at 0.5 h: 23%
[45]
  solubility: > 100 µM
MDCK
  Ratio: 4.2
[5]
  IC50: 0.27 µM
[7]
  IC50: > 50 µM
MDR1
  Papp A→B at 2 h: 6 ×10⁻⁶ cm/s

## COc1ccc(CC(=O)Nc2ccsc2N2CCOC2=O)cc1
[1]
  remaining at 0.5 h: 83%
[2]
  IC50: 37 µM
[3]
  IC50: > 50 µM
[4]
  remaining at 0.5 h: 26%
[5]
  IC50: > 50 µM
MDR1
  Papp A→B at 2 h: 26 ×10⁻⁶ cm/s

## COc1ccc(CC(=O)Nc2ccsc2-c2c[nH]c(C)n2)cc1
[1]
  remaining at 0.5 h: 17%
[2]
  IC50: 27 µM
[3]
  IC50: > 50 µM
[4]
  remaining at 0.5 h: 0%
[6]
  IC50: > 50 µM
[5]
  IC50: 23.4 µM
[7]
  IC50: > 50 µM
MDR1
  Papp A→B at 2 h: 33.8 ×10⁻⁶ cm/s

## COc1ccc(CC(=O)Nc2ccsc2-c2nc(C(F)(F)F)n[nH]2)cc1
[1]
  remaining at 0.5 h: 71%
[2]
  IC50: 5.9 µM
[3]
  IC50: 15 µM
[4]
  remaining at 0.5 h: 8%
[6]
  IC50: > 50 µM
[5]
  IC50: 3.4 µM
[7]
  IC50: > 50 µM

## COC(=O)c1ncsc1NC(=O)Cc1cccc2cnccc12
[1]
  remaining at 0.5 h: 41%
[2]
  IC50: 1.6 µM
[3]
  IC50: 5.3 µM
[4]
  remaining at 0.5 h: 11%
[6]
  IC50: > 50 µM
MDCK
  Ratio: 0.8
[5]
  IC50: 1.7 µM
[7]
  IC50: > 50 µM
